# Results from different studies.
# Compare with care: the assays were run in different laboratories.
Structure (SMILES),target or system,test,test system,conditions,endpoint,value
C[N+]1=C2C=C(NCCc3ccc(O)cc3)C(=O)c3[nH]cc(c32)CC1,Plasmodium falciparum,"parasite growth, SYBR Green",3D7,blood stage,IC50,0.0188 µM
Cc1c2ccncc2c(C)c2c1[nH]c1ccccc12,NCI-H460,"cell growth or viability, SRB",,72 h,GI50,4.1 µM
CC(C)C[C@@H]1NC(=O)[C@H](CC(N)=O)NC(=O)[C@H](CCCNC(=N)N)NC(=O)[C@H]([C@@H](C)O)NC(=O)[C@@H]2CSSC[C@@H]3NC(=O)[C@H]([C@@H](C)O)NC(=O)CNC(=O)CNC(=O)[C@H](C(C)C)NC(=O)[C@@H]4CSSC[C@H](NC(=O)[C@H](CCCCN)NC(=O)[C@H](CSSC[C@H](NC(=O)[C@H](C(C)C)NC(=O)[C@@H]5CCCN5C(=O)[C@H](CC(C)C)NC1=O)C(=O)NCC(=O)N[C@@H](CCC(=O)O)C(=O)N[C@@H]([C@@H](C)O)C(=O)N4)NC(=O)CNC(=O)[C@@H]1CCCN1C(=O)[C@H]([C@@H](C)O)NC(=O)[C@H](CC(N)=O)NC3=O)C(=O)N[C@@H](CO)C(=O)N[C@@H](Cc1c[nH]c3ccccc13)C(=O)N1CCC[C@H]1C(=O)N[C@@H](C(C)C)C(=O)N2,Sf9,"cell growth or viability, MTT",,24 h,IC50,1.8 µM
Cn1cc2c3c1C(=O)C(N)=CC3=NCC2,Plasmodium falciparum,"parasite growth, SYBR Green",3D7,blood stage,IC50,3.3 µM
CC(C)C[C@@H]1NC(=O)CNC(=O)[C@H](CC(N)=O)NC(=O)[C@H](CCCNC(=N)N)NC(=O)[C@H]([C@@H](C)O)NC(=O)[C@@H]2CSSC[C@@H]3NC(=O)[C@H]([C@@H](C)O)NC(=O)CNC(=O)CNC(=O)[C@H](C(C)C)NC(=O)[C@@H]4CSSC[C@H](NC(=O)[C@H](CCCCN)NC(=O)[C@H](CSSC[C@H](NC(=O)[C@H](C(C)C)NC(=O)[C@@H]5CCCN5C1=O)C(=O)NCC(=O)N[C@@H](CCC(=O)O)C(=O)N[C@@H]([C@@H](C)O)C(=O)N4)NC(=O)CNC(=O)[C@@H]1CCCN1C(=O)[C@H]([C@@H](C)O)NC(=O)[C@H](CC(N)=O)NC3=O)C(=O)N[C@@H](CO)C(=O)N[C@@H](Cc1c[nH]c3ccccc13)C(=O)N1CCC[C@H]1C(=O)N[C@@H](C(C)C)C(=O)N2,Sf9,"cell growth or viability, MTT",,24 h,IC50,2.6 µM
O[C@@H](CN[C@@H](COCC1CC1)Cc1ccccc1)c1cc(Cl)cc2c1-c1ccc(Cl)cc1C2,Plasmodium falciparum,"parasite growth, SYBR Green",W2,"48 h, drug-resistant strain, blood stage",IC50,0.0054 µM
CC(C)C[C@@H]1NC(=O)[C@H](CC(N)=O)NC(=O)[C@H](CCCNC(=N)N)NC(=O)[C@H]([C@@H](C)O)NC(=O)[C@@H]2CSSC[C@@H]3NC(=O)[C@H]([C@@H](C)O)NC(=O)CNC(=O)CNC(=O)[C@H](C(C)C)NC(=O)[C@@H]4CSSC[C@H](NC(=O)[C@H]([C@@H](C)O)NC(=O)[C@H](CSSC[C@H](NC(=O)[C@H](C(C)C)NC(=O)[C@@H]5CCCN5C(=O)[C@H](CC(C)C)NC1=O)C(=O)NCC(=O)N[C@@H](CCC(=O)O)C(=O)N[C@@H]([C@@H](C)O)C(=O)N4)NC(=O)CNC(=O)[C@@H]1CCCN1C(=O)[C@H]([C@@H](C)O)NC(=O)[C@H](CC(N)=O)NC3=O)C(=O)N[C@@H](CO)C(=O)N[C@@H](Cc1c[nH]c3ccccc13)C(=O)N1CCC[C@H]1C(=O)N[C@@H](C(C)C)C(=O)N2,Sf9,"cell growth or viability, MTT",,24 h,IC50,1.8 µM
CCCCCNCC(O)c1cc(Cl)cc2c1-c1ccc(Cl)cc1C2 (racemic),Plasmodium falciparum,"parasite growth, SYBR Green",W2,"48 h, drug-resistant strain, blood stage",IC50,0.0087 µM
N.N.[Cl][Pt][Cl],NCI-H460,"cell growth or viability, MTT",,,IC50,7.55 µM
Cn1cc2c3c1C(=O)C(NCCc1ccc(O)cc1)=CC3=[N+](C)CC2,Plasmodium falciparum,"parasite growth, SYBR Green",3D7,blood stage,IC50,0.0437 µM
OC(c1cc(C(F)(F)F)nc2c(C(F)(F)F)cccc12)C1CCCCN1 (centres unmarked),Plasmodium falciparum,"parasite growth, SYBR Green",W2,"48 h, drug-resistant strain, blood stage",IC50,0.0207 µM
